ChEMBL document CHEMBL4190281, “Azacyclo-indoles and Phenolics from the Flowers of Juglans regia” (J Nat Prod, 2017)

What was measured:
BGC-823 = experiment: Growth inhibition of human BGC823 cells after 96 hrs by MTT assay; type: functional, cell-based; details: BGC-823, 96 h
Method in brief: (§1)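 Cancer cell lines exposed continuously to each sample for 96 h; growth read by MTT assay. IC50, the concentration inhibiting cell growth by 50%, taken as the mean of three replicates. Taxol and NK109 served as positive controls.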

NCI-H1650 = experiment: Growth inhibition of human NCI-H1650 cells after 96 hrs by MTT assay; type: functional, cell-based; details: NCI-H1650, 96 h; method in brief: as §1
HepG2 = experiment: Growth inhibition of human HepG2 cells after 96 hrs by MTT assay; type: functional, cell-based; details: HepG2, 96 h
A2780 = experiment: Growth inhibition of human A2780 cells after 96 hrs by MTT assay; type: functional, cell-based; details: A2780, 96 h; method in brief: as §1
HCT-116 = experiment: Growth inhibition of human HCT116 cells after 96 hrs by MTT assay; type: functional, cell-based; details: HCT-116, 96 h; method in brief: as §1
[1] = Cytotoxicity against rat IEC-6 cells assessed as survival rate at 10 uM after 48 hrs by MTT assay relative to control; type: cell-based; details: read-out: Survival
Method in brief: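 MTT read-out of viability in normal IEC-6 intestinal cells co-incubated with compound at 10 μM; readings at 0, 24 and 48 h of coculture (n = 5); survival expressed against a blank control group.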

| Compound | IC50 (BGC-823) [µM] | IC50 (NCI-H1650) [µM] | IC50 (HepG2) [µM] | IC50 (A2780) [µM] | IC50 (HCT-116) [µM] | viability at 48 h, 10 µM [1] [%] |
| --- | --- | --- | --- | --- | --- | --- |
| COc1ccc2c(c[n+](C)c3c4cc5c(cc4ccc23)OCO5)c1O | 1.84 | 1.75 | 1.19 | 0.9 | 3.94 | – |
| Nc1ncnc2c1ncn2[C@H]1CCC(=O)c2c(O)ccc(O)c21 | > 10 | > 10 | > 10 | > 10 | > 10 | – |
| O=Cc1ccc2n1CCc1c([nH]c3ccccc13)C2 | 2.28 | 2.86 | 1.87 | 0.96 | 2.87 | 79.6 |
| O=C1CC[C@H]2c3c([nH]c4ccccc34)CCN12 | > 10 | > 10 | > 10 | > 10 | > 10 | – |
| Nc1ncnc2c1ncn2[C@@H]1CCC(=O)c2c(O)ccc(O)c21 | > 10 | > 10 | > 10 | > 10 | > 10 | – |
| NC(=O)[C@@H]1CCC(=O)c2cccc(O)c2N1 | > 10 | > 10 | > 10 | > 10 | > 10 | – |
| O=C1CC[C@@H](c2c[nH]c3ccccc23)c2c(O)ccc(O)c21 | > 10 | > 10 | > 10 | > 10 | > 10 | – |
| O=C1CC[C@H](c2c[nH]c3ccccc23)c2c(O)ccc(O)c21 | > 10 | > 10 | > 10 | > 10 | > 10 | – |
| CCOCc1ccc(C=O)n1CCc1ccc(O)cc1 | > 10 | > 10 | > 10 | > 10 | > 10 | – |
| Nc1ncnc2c1ncn2[C@@H]1CCC(=O)c2cccc(O)c21 | > 10 | > 10 | > 10 | > 10 | > 10 | – |
| Nc1ncnc2c1ncn2[C@H]1CCC(=O)c2cccc(O)c21 | > 10 | > 10 | > 10 | > 10 | > 10 | – |
| O=C1CC[C@@H]2c3c([nH]c4ccccc34)CCN12 | > 10 | > 10 | > 10 | > 10 | > 10 | – |
| NC(=O)[C@H]1CCC(=O)c2cccc(O)c2N1 | > 10 | > 10 | > 10 | > 10 | > 10 | – |
| Nc1ncnc2c1ncn2C1CCC(=O)c2cccc(O)c21 (racemic) | > 10 | > 10 | > 10 | > 10 | > 10 | – |
| Nc1ncnc2c1ncn2C1CCC(=O)c2c(O)ccc(O)c21 (racemic) | > 10 | > 10 | > 10 | > 10 | > 10 | – |
| O=C1CCC2c3c([nH]c4ccccc34)CCN12 (racemic) | > 10 | > 10 | > 10 | > 10 | > 10 | – |
| NC(=O)C1CCC(=O)c2cccc(O)c2N1 (racemic) | > 10 | > 10 | > 10 | > 10 | > 10 | – |
| O=C1CCC(c2c[nH]c3ccccc23)c2c(O)ccc(O)c21 (racemic) | > 10 | > 10 | > 10 | > 10 | > 10 | – |
| CC(=O)O[C@H]1C(=O)[C@@]2(C)[C@H]([C@H](OC(=O)c3ccccc3)[C@]3(O)C[C@H](OC(=O)[C@H](O)[C@@H](NC(=O)c4ccccc4)c4ccccc4)C(C)=C1C3(C)C)[C@]1(OC(C)=O)CO[C@@H]1C[C@@H]2O [PACLITAXEL] | 0.0006 | > 1 | – | 0.0204 | 0.0002 | – |
